In ChEMBL document CHEMBL3797120, “Identification of 1,2,3-triazole derivatives that protect pancreatic β cells against endoplasmic reticulum stress-mediated dysfunction and death through the inhibition of C/EBP-homologous protein expression” (Bioorg Med Chem, 2016):
Calls of active or inactive are those of the source. The rule behind the calls is not given here.

Legend:
HEK293 [1] = assay: Inhibition of endoplasmic reticulum stress-mediated upregulation of CHOP gene expression in tunicamycin-treated HEK293 cells after 24 hrs by bright-glo luciferase reporter gene assay; type: functional, cell-based; conditions: Homo sapiens, HEK293, 24 h
Outline: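 HEK293 cells stably carrying a CHOP promoter-luciferase reporter were seeded at 7 × 10³/well and incubated 16 h. Compound at indicated concentrations and Tm 1 μg/mL were added, and luciferase read by Bright-Glo 24 h later. IC50 determined for CHOP-Luc inhibition.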

INS1 [2] = assay: Cytoprotective activity in endoplasmic reticulum stressed rat INS-1 cells assessed as rescue from tunicamycin-mediated reduction in cell viability at 40 uM after 72 hrs by CellTiter-Glo assay relative to control; type: functional
Outline: (§1)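 INS-1 cells seeded at 3 × 10³/well and exposed for 72 h to Tm 0.1 μg/ml plus compound. Viability measured as ATP by CellTiter-Glo. Tm alone was set to 0% and DMSO without Tm to 100% rescue. Values are the mean of three experiments. EC50 was derived for survival.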

INS1 [3] = assay: Cytoprotective activity in endoplasmic reticulum stressed rat INS-1 cells assessed as rescue from tunicamycin-mediated reduction in cell survival after 72 hrs by CellTiter-Glo assay; conditions: INS1, 72 h
INS1 [4] = assay: Cytoprotective activity in endoplasmic reticulum stressed rat INS-1 cells assessed as rescue from tunicamycin-mediated reduction in cell viability at 10 uM after 72 hrs by CellTiter-Glo assay relative to control; type: functional; outline: as §1
[5] = Inhibition of endoplasmic reticulum stress-mediated upregulation of CHOP mRNA expression in tunicamycin-treated rat INS-1 cells at 20 uM after 2 to 8 hrs by qRT-PCR method; type: functional, cell-based; conditions: INS1
INS1 [6] = assay: Cytoprotective activity in endoplasmic reticulum stressed rat INS-1 cells assessed as rescue from tunicamycin-mediated reduction in cell viability at 20 uM after 72 hrs by CellTiter-Glo assay relative to control; type: functional; outline: as §1
INS1 [7] = assay: Cytoprotective activity in endoplasmic reticulum stressed rat INS-1 cells assessed as rescue from tunicamycin-mediated reduction in cell viability at 5 uM after 72 hrs by CellTiter-Glo assay relative to control; type: functional; outline: as §1
[8] = Inhibition of endoplasmic reticulum stress-mediated upregulation of CHOP mRNA expression in tunicamycin-treated rat INS-1 cells at 5 to 20 uM after 8 hrs by qRT-PCR method; type: functional, cell-based; conditions: INS1
Outline: (§2)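 INS-1 cells seeded at 4 × 10⁵/well and treated with Tm 0.1 μg/ml plus compound, either for 8 h at indicated concentrations or for indicated times at 10 μM. CHOP mRNA was measured by qRT-PCR with rat primers, normalized to rat cyclophilin A, and reported as fold change.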

HEK293 [9] = assay: Inhibition of endoplasmic reticulum stress-mediated upregulation of CHOP mRNA expression in tunicamycin-treated HEK293 cells after 2 to 8 hrs by qRT-PCR method; type: functional, cell-based; conditions: Homo sapiens
Outline: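 HEK293 cells seeded at 4 × 10⁵/well and treated with Tm 1 μg/ml plus 20 μM compound or DMSO for the indicated times. CHOP mRNA was measured by qRT-PCR (2 μg RNA reverse transcribed), normalized to human cyclophilin A, and reported as fold change. Means ± SD of triplicates.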

[10] = Inhibition of endoplasmic reticulum stress-mediated upregulation of CHOP mRNA expression in tunicamycin-treated rat INS-1 cells at 10 uM after 2 to 8 hrs by qRT-PCR method; type: functional, cell-based; conditions: INS1; outline: as §2

| Structure (SMILES) | EC50 (INS1 [3]) [µM] | %max (INS1 [4]) [%] | other results |
| --- | --- | --- | --- |
| Cc1c(C(=O)Nc2ccccc2)nnn1-c1ccccc1F | 23 |  | IC50 (HEK293 [1]): 1.1 µM; %max (INS1 [2]): 31% |
| Cc1ccc(-n2nnc(C(=O)Nc3cccc(Cl)c3C)c2C)c(C)c1 | 2.5 | 92 |  |
| CCc1cccc(C)c1NC(=O)c1nnn(-c2ccccc2)c1C | 5.8 |  | %max (INS1 [2]): 36% |
| CCc1cccc(C)c1NC(=O)c1nnn(-c2cccc(Cl)c2C)c1C |  | 97 | inhibition [5]: Active |
| CCc1ccc(-n2nnc(C(=O)Nc3cccc(Cl)c3C)c2C)cc1 | 7.8 | 88 |  |
| CCOc1ccccc1-n1nnc(C(=O)Nc2c(C)cccc2CC)c1C |  |  | %max (INS1 [2]): 50% |
| Cc1c(Cl)cccc1NC(=O)c1nnn(-c2ccc(F)cc2)c1C | 8.4 |  | %max (INS1 [6]): 87% |
| COc1ccccc1-n1nnc(C(=O)Nc2c(C)cccc2C)c1C | 0.6 | 28 |  |
| Cc1cccc(NC(=O)c2nnn(-c3ccc(C(C)C)cc3)c2C)c1 | 3.2 | 35 |  |
| CCc1cccc(C)c1NC(=O)c1nnn(-c2ccc(C)cc2)c1C |  |  | %max (INS1 [2]): 82% |
| Cc1c(C(=O)Nc2ccc(F)cc2)nnn1-c1ccc(C(C)C)cc1 | 3.5 | 29 |  |
| Cc1ccccc1NC(=O)c1nnn(-c2ccccc2F)c1C | 8 |  | %max (INS1 [2]): 40% |
| Cc1ccc(-n2nnc(C(=O)Nc3ccccc3C)c2C)cc1C | 3.1 | 56 |  |
| CCc1cccc(C)c1NC(=O)c1nnn(-c2ccccc2Cl)c1C | 2.5 |  | %max (INS1 [2]): 55% |
| CCc1cccc(C)c1NC(=O)c1nnn(-c2ccc(F)cc2)c1C |  |  | %max (INS1 [6]): 28% |
| COc1ccc(-n2nnc(C(=O)Nc3cccc(Cl)c3C)c2C)cc1 | 5.2 |  | %max (INS1 [6]): 81% |
| CCc1ccc(-n2nnc(C(=O)Nc3ccc(NC(C)=O)cc3)c2C)cc1 |  | 15 |  |
| CCc1ccc(-n2nnc(C(=O)Nc3ccc(C)cc3)c2C)cc1 |  | 18 |  |
| Cc1cccc(C)c1NC(=O)c1nnn(-c2ccc(Cl)cc2)c1C | 5.2 |  | %max (INS1 [2]): 57% |
| Cc1c(C(=O)Nc2ccccc2F)nnn1-c1ccc(C(C)C)cc1 | 2.1 |  | IC50 (HEK293 [1]): 0.035 µM; %max (INS1 [7]): 29% |
| Cc1cccc(C)c1NC(=O)c1nnn(-c2cccc(Cl)c2C)c1C | 9 |  | %max (INS1 [2]): 88% |
| CCc1ccc(-n2nnc(C(=O)Nc3ccccc3Cl)c2C)cc1 | 0.6 |  | %max (INS1 [7]): 19% |
| CCc1ccc(-n2nnc(C(=O)Nc3ccc(OC)cc3)c2C)cc1 |  |  | %max (INS1 [7]): 21% |
| CCc1cccc(C)c1NC(=O)c1nnn(-c2ccc(Cl)cc2)c1C |  |  | %max (INS1 [2]): 66% |

| Structure (SMILES) | EC50 (INS1 [3]) [µM] | %max (INS1 [4]) [%] | other results |
| --- | --- | --- | --- |
| CCc1ccc(-n2nnc(C(=O)Nc3ccc(C(=O)OC)cc3)c2C)cc1 |  | 14 | inhibition [8]: inactive |
| Cc1c(Cl)cccc1NC(=O)c1nnn(-c2ccccc2F)c1C | 6.5 |  | %max (INS1 [6]): 92% |
| CCc1ccc(-n2nnc(C(=O)Nc3ccc(F)cc3)c2C)cc1 | 2.7 | 82 |  |
| Cc1c(C(=O)Nc2ccccc2)nnn1-c1ccccc1 | 9.5 |  | IC50 (HEK293 [1]): 1.5 µM; %max (INS1 [6]): 12% |
| Cc1cccc(C)c1NC(=O)c1nnn(-c2ccccc2Cl)c1C | 9.1 |  | %max (INS1 [2]): 44% |
| Cc1cccc(C)c1NC(=O)c1nnn(-c2ccccc2F)c1C | 1.4 |  | %max (INS1 [2]): 23% |
| Cc1ccccc1NC(=O)c1nnn(-c2ccc(C(C)C)cc2)c1C | 2.6 | 54 |  |
| CCc1ccc(-n2nnc(C(=O)Nc3cccc(OC)c3)c2C)cc1 | 3.7 | 31 |  |
| CCc1cccc(C)c1NC(=O)c1nnn(-c2ccccc2OC)c1C | 1 |  | %max (INS1 [6]): 38% |
| CCOc1ccccc1-n1nnc(C(=O)Nc2cccc(Cl)c2C)c1C | 8.7 |  | %max (INS1 [6]): 52% |
| Cc1c(Cl)cccc1NC(=O)c1nnn(-c2ccccc2Cl)c1C | 3.1 |  | %max (INS1 [6]): 94%; inhibition [5]: Active |
| CCc1ccc(-n2nnc(C(=O)Nc3ccc(C(=O)O)cc3)c2C)cc1 |  | 0 | inhibition [8]: inactive |
| CCCCc1ccc(-n2nnc(C(=O)Nc3ccccc3F)c2C)cc1 | 3.5 | 30 |  |
| CCc1cccc(C)c1NC(=O)c1nnn(-c2ccc(OC)cc2)c1C |  |  | %max (INS1 [6]): 39% |
| Cc1ccc(-n2nnc(C(=O)Nc3c(C)cccc3C)c2C)cc1 | 1.7 |  | %max (INS1 [6]): 73% |
| CCc1ccc(-n2nnc(C(=O)Nc3cccc(C)c3)c2C)cc1 | 2.1 |  | %max (INS1 [7]): 72% |
| CCc1ccc(-n2nnc(C(=O)Nc3ccc(Cl)cc3Cl)c2C)cc1 |  | 12 |  |
| Cc1c(C(=O)Nc2cccc(F)c2)nnn1-c1ccc(C(C)C)cc1 | 1.3 |  | IC50 (HEK293 [1]): 0.013 µM; inhibition (HEK293 [9]): Active; %max (INS1 [7]): 33% |
| CCc1ccc(-n2nnc(C(=O)Nc3c(C)cccc3C)c2C)cc1 | 4.6 |  | %max (INS1 [6]): 80% |
| Cc1ccc(-n2nnc(C(=O)Nc3cccc(Cl)c3C)c2C)cc1 | 2.8 | 56 |  |
| CCc1ccc(-n2nnc(C(=O)Nc3ccccc3C)c2C)cc1 | 3.2 | 62 |  |
| CCc1ccc(-n2nnc(C(=O)Nc3cc(C)ccc3C)c2C)cc1 | 1.6 | 90 | inhibition [10]: Active |
| CCc1ccc(-n2nnc(C(=O)Nc3ccccc3CC)c2C)cc1 | 4.2 | 91 |  |
